ChEMBL document CHEMBL3091279, “Discovery and SAR studies of methionine-proline anilides as dengue virus NS2B-NS3 protease inhibitors” (Bioorg Med Chem Lett, 2013)
Structures can show the parent of a compound that is named as a salt. Calls of active or inactive are those of the source. No cut-off for these calls is given here. Non-standard residues stand in square brackets, D forms with d. Residues, ends and D or L forms follow the SMILES beside them. *: point of attachment. Pbf = Cc1c(C)c(S(=O)(=O)*)c(C)c2c1OC(C)(C)C2; Met(O2) = CS(=O)(=O)CC[C@H](N)C(=O)O; Met(O) = CS(=O)CC[C@H](N)C(=O)O; pNA = O=[N+]([O-])c1ccc(N*)cc1; Boc = CC(C)(C)OC(=O)*; NHBn = c1ccc(CN*)cc1; Tfa = O=C(C(F)(F)F)*; NHPh = c1ccc(N*)cc1

Test system: not listed separately
Assay: Competitive inhibition of Dengue virus serotype 2 NS2B-NS3 protease using benzoyl-Nle-Lys-Arg-Arg-AMC as substrate by Dixon plot analysis
Parameters: species or system dengue virus type 2
Summary of the method: (§1)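 DENV2 NS2B-NS3 protease expressed from a plasmid. Enzyme preincubated with inhibitor 3 min, then Bz-Nle-Lys-Arg-Arg-AMC (33 or 66 µM) added. Remaining activity read by fluorescence, ex 356/em 438 nm. Triplicate averages. Ki from Dixon plot (1/v vs inhibitor) at the two substrate levels.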

Structure (SMILES)	Ki [µM]
CSCC[C@H](N)C(=O)N1CCC[C@H]1C(=O)Nc1ccc([N+](=O)[O-])cc1	4.9
CSCC[C@H](NC(=O)OC(C)(C)C)C(=O)N1CCC[C@H]1C(=O)Nc1ccc([N+](=O)[O-])cc1 (Boc-Met-Pro-pNA)	10.5

Test system: dengue virus type 2
Assay: Inhibition of Dengue virus serotype 2 NS2B-NS3 protease using benzoyl-Nle-Lys-Arg-Arg-AMC as substrate assessed as remaining activity at 20 uM incubated for 3 mins followed by substrate addition by fluorescence spectrophotometric analysis relative to control
Summary of the method: as §1

Structure (SMILES)	Activity [%]
COc1ccc(CN[C@@H](CCSC)C(=O)N2CCC[C@H]2C(=O)Nc2ccc([N+](=O)[O-])cc2)cc1	90
CSCC[C@H](N)C(=O)N1CCC[C@H]1C(=O)Nc1ccccc1[N+](=O)[O-]	96
CS(=O)(=O)CC[C@H](N)C(=O)N1CCC[C@H]1C(=O)Nc1ccc([N+](=O)[O-])cc1 (H-[Met(O2)]-Pro-pNA)	103
C[S+]([O-])CC[C@H](N)C(=O)N1CCC[C@H]1C(=O)Nc1ccc([N+](=O)[O-])cc1 (stereo partly specified) (H-[Met(O)]-Pro-pNA)	99

Next, values leading:

Activity [%]	Structure (SMILES)
71	CSCC[C@H](N)C(=O)N1CCC[C@@H]1C(=O)Nc1ccc([N+](=O)[O-])cc1
37	CSCC[C@H](N)C(=O)N1CCC[C@H]1C(=O)Nc1cccc([N+](=O)[O-])c1
38	CSCC[C@H](NCc1ccc([N+](=O)[O-])cc1)C(=O)N1CCC[C@H]1C(=O)Nc1ccc([N+](=O)[O-])cc1
90	Cc1c(C)c(S(=O)(=O)NC(=N)NCCC[C@H](NC(=O)OC(C)(C)C)C(=O)N2CCC[C@H]2C(=O)Nc2ccc([N+](=O)[O-])cc2)c(C)c2c1OC(C)(C)C2 (Boc-Arg(Pbf)-Pro-pNA)
106	Cc1c(C)c(S(=O)(=O)NC(=N)NCCC[C@H](N)C(=O)N2CCC[C@H]2C(=O)Nc2ccc([N+](=O)[O-])cc2)c(C)c2c1OC(C)(C)C2 (H-Arg(Pbf)-Pro-pNA)
93	N=C(N)NCCC[C@H](N)C(=O)N1CCC[C@H]1C(=O)Nc1ccc([N+](=O)[O-])cc1 (H-Arg-Pro-pNA)

Test system: dengue virus type 2
Assay: Inhibition of Dengue virus serotype 2 NS2B-NS3 protease using benzoyl-Nle-Lys-Arg-Arg-AMC as substrate assessed as remaining activity at 15 uM incubated for 3 mins followed by substrate addition by fluorescence spectrophotometric analysis relative to control
Summary of the method: as §1

Activity [%]	Structure (SMILES)
31	CSCC[C@H](N)C(=O)N1CCC[C@H]1C(=O)Nc1ccc([N+](=O)[O-])cc1
45	CSCC[C@H](NC(=O)OC(C)(C)C)C(=O)N1CCC[C@H]1C(=O)Nc1ccc([N+](=O)[O-])cc1 (Boc-Met-Pro-pNA)
58	CSCC[C@H](N)C(=O)N1CCC[C@H]1C(=O)NCc1ccccc1 (H-Met-Pro-NHBn)
54	CSCC[C@H](NC(=O)C(F)(F)F)C(=O)N1CCC[C@H]1C(=O)Nc1ccc([N+](=O)[O-])cc1 (Tfa-Met-Pro-pNA)

Test system: dengue virus type 2
Assay: Inhibition of Dengue virus serotype 2 NS2B-NS3 protease using benzoyl-Nle-Lys-Arg-Arg-AMC as substrate assessed as remaining activity at 200 uM incubated for 3 mins followed by substrate addition by fluorescence spectrophotometric analysis relative to control
Summary of the method: as §1

Activity [%]	Structure (SMILES)
36	CSCC[C@H](N)C(=O)N1CCC[C@H]1C(=O)NCc1ccc([N+](=O)[O-])cc1
25	CC(C)(C)OC(=O)N[C@@H](Cc1ccccc1)C(=O)N1CCC[C@H]1C(=O)Nc1ccc([N+](=O)[O-])cc1 (Boc-Phe-Pro-pNA)
60	CSCC[C@H](N)C(=O)N1CCC[C@H]1C(=O)Nc1ccccc1 (H-Met-Pro-NHPh)
31	N[C@@H](Cc1ccccc1)C(=O)N1CCC[C@H]1C(=O)Nc1ccc([N+](=O)[O-])cc1 (H-Phe-Pro-pNA)

Test system: dengue virus type 2
Assay: Inhibition of Dengue virus serotype 2 NS2B-NS3 protease using benzoyl-Nle-Lys-Arg-Arg-AMC as substrate assessed as fluorescence changes after 0.2 to 1 min by fluorescence spectrophotometric analysis
Summary of the method: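 Fluorescence interference check. Fluorescence change over time followed in three parallel runs at 37 °C in pH 9.0 Tris buffer: NS2B-NS3 with inhibitor, NS2B-NS3 with Bz-Nle-Lys-Arg-Arg-AMC, and NS2B-NS3 with substrate plus inhibitor. Read at ex 356/em 438 nm.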

inhibition	Structure (SMILES)
Active	CSCC[C@H](NC(=O)OC(C)(C)C)C(=O)N1CCC[C@H]1C(=O)Nc1ccc([N+](=O)[O-])cc1 (Boc-Met-Pro-pNA)
